Consider four compounds from ChEMBL document CHEMBL4823318, “Kinetic and structural investigations of novel inhibitors of human epithelial 15-lipoxygenase-2” (Bioorg Med Chem, 2021).

A word on the pIC50: it is the IC50 on a negative log10 scale, so that one unit is a factor of ten.

pIC50: −log10 of the molar value.

The species named for data set [1] is Homo sapiens. Nature of the data set: Selectivity ratio of IC50 for inhibition of human COX2 to IC50 for inhibition of human 15-LOX-2. The method, boiled down:
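Ovine COX-1 or human recombinant COX-2 (~3 μg) was used in 0.1 M Tris-HCl pH 8.0 with 5 mM EDTA, 2 mM phenol and 1 μM hemin at 37 °C. Inhibitor was preincubated with enzyme for 5 min, then ~100 μM AA was added. O2 consumption was recorded with an oxygen electrode, and rates were compared to the DMSO control, in duplicate.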

Data set [2] concerns the target Prostaglandin G/H synthase 1 (Ovis aries) (UniProt P05979). Nature of the data set: Inhibition of ovine COX-1 assessed as enzymatic rate using arachidonic acid as substrate by oxygen electrode measurement of oxygen consumption.
For data set [3], the target named is T1, Polyunsaturated fatty acid lipoxygenase ALOX15B (Homo sapiens) (UniProt O15296).
T1 sequence (whole entry): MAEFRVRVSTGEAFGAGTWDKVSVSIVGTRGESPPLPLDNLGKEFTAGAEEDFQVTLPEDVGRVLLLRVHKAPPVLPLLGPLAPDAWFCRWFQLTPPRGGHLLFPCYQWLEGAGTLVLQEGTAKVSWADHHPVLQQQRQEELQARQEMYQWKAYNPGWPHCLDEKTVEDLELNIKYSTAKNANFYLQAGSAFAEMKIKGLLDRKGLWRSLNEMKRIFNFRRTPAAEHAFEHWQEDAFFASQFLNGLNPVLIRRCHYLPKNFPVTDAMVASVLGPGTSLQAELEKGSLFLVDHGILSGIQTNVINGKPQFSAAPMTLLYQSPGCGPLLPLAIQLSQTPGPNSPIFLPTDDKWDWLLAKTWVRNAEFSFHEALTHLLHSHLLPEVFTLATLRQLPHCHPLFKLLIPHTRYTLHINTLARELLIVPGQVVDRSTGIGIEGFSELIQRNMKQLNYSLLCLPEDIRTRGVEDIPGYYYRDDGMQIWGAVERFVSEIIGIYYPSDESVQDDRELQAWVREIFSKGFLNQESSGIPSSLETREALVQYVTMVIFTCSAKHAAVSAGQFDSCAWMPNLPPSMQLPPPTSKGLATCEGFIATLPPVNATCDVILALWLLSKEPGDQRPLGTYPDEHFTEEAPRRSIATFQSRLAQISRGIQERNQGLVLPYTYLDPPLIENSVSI
The data set is described as follows: Competitive inhibition of human 15-LOX-2 assessed as equilibrium dissociation constant from catalytic site by measuring 15-HpETE by Dixon plots and Dixon replots analysis. The method, boiled down: (§1)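 Steady-state kinetics with h15-LOX-2 at 23 °C in stirred 25 mM HEPES pH 7.5, 0.01% Triton X-100, with 0.7–20 μM AA, reaction started by adding enzyme. Initial rates at varied inhibitor levels were fit to Henri-Michaelis-Menten for Vmax and Km. Slopes from Dixon plots (1/v vs [I]) were replotted against 1/[S]. Kic = (Km/Vmax)/replot slope; Kiu = (1/Vmax)/replot y-intercept.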

The species named for data set [4] is Homo sapiens. Nature of the data set: Selectivity ratio of IC50 for inhibition of ovine COX1 to IC50 for inhibition of human 15-LOX-2.
The species named for data set [5] is Homo sapiens. Nature of the data set: Selectivity ratio of IC50 for inhibition of human 5-LOX to IC50 for inhibition of human 15-LOX-2.
Data set [6] is filed under the species Homo sapiens. Nature of the data set: Selectivity ratio of IC50 for inhibition of human 12-LOX to IC50 for inhibition of human 15-LOX-2. The method, boiled down: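 Conjugated diene formation was followed at 234 nm. Rates were compared with the DMSO control at a single 25 μM inhibitor concentration, in duplicate.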
Data set [7] addresses T1, Polyunsaturated fatty acid lipoxygenase ALOX15B (Homo sapiens). Nature of the data set: Uncompetitive inhibition of human 15-LOX-2 assessed as equilibrium dissociation constant from secondary site by measuring 15-HpETE by Dixon plots and Dixon replots analysis. The method, boiled down:
as §1

For data set [8], the system named is HEK-293T. The data set is described as follows: Cytotoxicity against human HEK293T cells expressing human 15-LOX-2 at 10 uM measured after 1 hr by cell survival assay. In kind it is cell-based. The method, boiled down: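 HEK293T cells stably overexpressing h15-LOX-2 were kept in MEM with 10% FBS, 2 mM glutamine, penicillin/streptomycin and 640 ug/ml G418. Cells were exposed to 0.2% DMSO, 10 μM or 20 μM inhibitor for 1 h. Medium was then replaced and cells were checked daily for death.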

The species named for data set [9] is Homo sapiens. Nature of the data set: Selectivity ratio of IC50 for inhibition of human 15-LOX-1 to IC50 for inhibition of human 15-LOX-2. The method, boiled down: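 h15-LOX-1 (~60 nM total protein) was run at 23 °C, stirred, in 25 mM HEPES pH 7.5, 0.01% Triton X-100 and 10 μM AA. Diene product was read at 234 nm. Inhibition at 25 μM inhibitor was taken against the DMSO rate, in duplicate.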

Data set [10] has as its target T2, Polyunsaturated fatty acid lipoxygenase ALOX8 (Mus musculus, UniProt O35936).
T2 sequence (O35936 whole entry): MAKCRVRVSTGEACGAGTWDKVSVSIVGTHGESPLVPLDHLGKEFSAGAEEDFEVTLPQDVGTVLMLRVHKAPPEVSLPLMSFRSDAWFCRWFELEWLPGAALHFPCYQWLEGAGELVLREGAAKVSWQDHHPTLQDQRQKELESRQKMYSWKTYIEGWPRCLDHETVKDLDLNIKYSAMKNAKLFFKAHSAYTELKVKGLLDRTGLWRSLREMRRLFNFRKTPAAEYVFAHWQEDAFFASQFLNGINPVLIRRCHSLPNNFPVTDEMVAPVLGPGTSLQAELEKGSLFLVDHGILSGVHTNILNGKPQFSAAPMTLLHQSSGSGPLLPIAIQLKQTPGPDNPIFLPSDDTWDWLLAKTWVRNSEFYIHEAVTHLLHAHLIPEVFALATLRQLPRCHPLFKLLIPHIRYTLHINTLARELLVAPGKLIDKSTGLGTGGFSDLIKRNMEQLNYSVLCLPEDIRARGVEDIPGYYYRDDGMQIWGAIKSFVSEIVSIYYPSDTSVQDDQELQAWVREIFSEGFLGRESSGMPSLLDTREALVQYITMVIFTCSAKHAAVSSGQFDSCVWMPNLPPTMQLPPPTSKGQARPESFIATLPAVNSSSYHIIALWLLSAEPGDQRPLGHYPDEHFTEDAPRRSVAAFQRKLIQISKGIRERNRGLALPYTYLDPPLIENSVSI
Nature of the data set: Inhibition of mouse 15-LOX2 assessed as enzymatic rate using arachidonic acid as substrate by UV/Vis spectrophotometric analysis.

`CCc1ccc(CSc2nccn2-c2ccccc2)cc1`: the Ratio IC50 in [1], in data set [4], in data set [5], in data set [6] and in data set [9] was above 50 in each case. Also, the pIC50 was below 4.00 in data set [2] and below 4.30 in data set [10]. The Kic in data set [3] was found to be 0.9 µM. For the same compound, the Kiuc in data set [7] worked out at 3.4 µM. In addition, the Activity result in data set [8] is on record as “Non-Toxic”.
Consider `Brc1ccc(CSc2nccn2-c2ccccc2)cc1`, for which the pIC50 is below 4.00 in [2] and below 4.30 in [10]. The Activity result in data set [8] was “Non-Toxic”.
Regarding `FC(F)(F)c1ccc(CSc2nccn2-c2ccccc2)cc1`, the Ratio IC50 in data set [1], in [4], in data set [5], in data set [6] and in data set [9] was above 50 each time. The pIC50 is below 4.00 in data set [2] and below 4.30 in data set [10]. Further, the Kic in data set [3] worked out at 0.7 µM. Besides, the Activity entry in data set [8] is recorded as “Non-Toxic”.
As to `Cc1ccc(CSc2ncn(-c3ccccc3)n2)cc1`, the Activity result in data set [8] was “Non-Toxic”.
